# Measured values published in ChEMBL document CHEMBL5247630, “Rational design of the zonulin inhibitor AT1001 derivatives as potential anti SARS-CoV-2” (Eur J Med Chem, 2022).
# Non-standard residues stand in square brackets, D forms with d. Residues, ends and D or L forms follow the SMILES beside them. *: point of attachment. Hyp = O=C(O)[C@@H]1C[C@@H](O)CN1; Tic = O=C(O)[C@@H]1Cc2ccccc2CN1; Octanoyl = CCCCCCCC(=O)*; Boc = CC(C)(C)OC(=O)*; tBu = CC(C)(C)*
# Tests used:
# [1] = molecular target: T1, Replicase polyprotein 1ab (Severe acute respiratory syndrome coronavirus 2, UniProt P0DTD1); assay: Binding affinity to C-terminal His6-tagged recombinant SARS-CoV-2 MPro transfected in Escherichia coli BL21 (DE3) assessed as dissociation constant by Cheng-Prusoff equation analysis
# [2] = molecular target: T1, Replicase polyprotein 1ab; assay: Inhibition of C-terminal His6-tagged recombinant SARS-CoV-2 MPro transfected in Escherichia coli BL21 (DE3) using Dabcyl-KTSAVLQSGFRKM-E(Edans)-NH2 as substrate preincubated for 15 mins followed by substrate addition measured after 30 mins by FRET assay
# Summary of the method: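 Recombinant Mpro (20 nM final) was preincubated 15 min at room temperature with compound.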
# [3] = tested on: Human betaherpesvirus 5; assay: Antiviral activity against HCMV AD-169 infected in HELF cells assessed as reduction in viral replication; format: functional, organism-based; conditions: Human betaherpesvirus 5, AD-169, HELF
# [4] = Cytotoxicity against African green monkey Vero cells assessed as change in cell morphology by microscopic analysis; format: toxicity, cell-based; conditions: chlorocebus sabaeus
# Summary of the method: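 Vero CCL81 cells were run in parallel with the antiviral assay in DMEM 2% FCS for 5 days at 37 °C. The value is the minimum concentration causing a microscopically detectable change in cell morphology.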
# [5] = tested on: Human alphaherpesvirus 3; assay: Antiviral activity against thymidine kinase deficient VZV 07-1 infected in HELF cells assessed as reduction in viral replication; format: functional, organism-based; conditions: Human alphaherpesvirus 3, 07-1, HELF
# [6] = tested on: Vero; assay: Cytotoxicity against African green monkey Vero cells assessed as reduction in cell growth by Coulter counter analysis; format: toxicity, cell-based; conditions: chlorocebus sabaeus
# Summary of the method: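 Mock-infected Vero CCL81 cultures were treated with the compound dilution series in DMEM 2% FCS for 5 days at 37 °C.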
# [7] = tested on: SARS-CoV-2; assay: Antiviral activity against SARS-CoV-2 UC-1074 infected in African green monkey Vero cells assessed as reduction in virus-induced cytopathic effect incubated for 5 days by microscopic analysis; format: functional, organism-based; conditions: Severe acute respiratory syndrome coronavirus 2, UC-1074, Vero, 120 h
# [8] = molecular target: Replicase polyprotein 1ab (Severe acute respiratory syndrome coronavirus 2) (UniProt P0DTD1); assay: Binding affinity to C-terminal His6-tagged recombinant SARS-CoV-2 MPro expressed in Escherichia coli BL21 (DE3) assessed as change in entropy by ITC assay
# Summary of the method: (§1)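 E. coli BL21(DE3) Mpro, made untagged by 3C cleavage and SEC, was dialysed into 25 mM Tris-HCl pH 7.6, 20 mM NaCl, 1 mM TCEP. 20–25 µM protein in the cell was titrated with 160–250 µM compound at 28 °C, 0.5% DMSO on both sides, 2.5 µL injections every 180 s. One-site fit with stoichiometry fixed at 1 gave ΔH, ΔS and KD.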
# [9] = molecular target: Replicase polyprotein 1ab (Severe acute respiratory syndrome coronavirus 2) (UniProt P0DTD1); assay: Binding affinity to C-terminal His6-tagged recombinant SARS-CoV-2 MPro expressed in Escherichia coli BL21 (DE3) assessed as change in gibbs free energy by ITC assay
# [10] = tested on: SARS-CoV-2; assay: Antiviral activity against SARS-CoV-2 RG2674 infected in African green monkey Vero cells assessed as reduction in virus-induced cytopathic effect incubated for 5 days by microscopic analysis; format: functional, organism-based; conditions: Severe acute respiratory syndrome coronavirus 2, RG2674, Vero, 120 h
# [11] = molecular target: T1, Replicase polyprotein 1ab; assay: Binding affinity to C-terminal His6-tagged recombinant SARS-CoV-2 MPro expressed in Escherichia coli BL21 (DE3) assessed as dissociation constant by ITC assay; summary of the method: as §1
# [12] = molecular target: Replicase polyprotein 1ab (Severe acute respiratory syndrome coronavirus 2) (UniProt P0DTD1); assay: Binding affinity to C-terminal His6-tagged recombinant SARS-CoV-2 MPro expressed in Escherichia coli BL21 (DE3) assessed as change in enthalpy by ITC assay; summary of the method: as §1
# [13] = tested on: Human alphaherpesvirus 3; assay: Antiviral activity against thymidine kinase positive VZV OKA infected in HELF cells assessed as reduction in viral replication; format: functional, organism-based; conditions: Human alphaherpesvirus 3, OKA
# [14] = tested on: Human betaherpesvirus 5; assay: Antiviral activity against HCMV Davis infected in HELF cells assessed as reduction in viral replication; format: functional, organism-based; conditions: Human betaherpesvirus 5, Davis
# [15] = tested on: SARS-CoV-2; assay: Antiviral activity against SARS-CoV-2 NVDBB-2220 infected in African green monkey Vero cells assessed as reduction in virus-induced cytopathic effect incubated for 5 days by microscopic analysis; format: functional, organism-based; conditions: Severe acute respiratory syndrome coronavirus 2, NVDBB-2220, Vero, 120 h
# [16] = Cytotoxicity against HELF cells assessed as change in cell morphology; format: toxicity, cell-based; conditions: human
# [17] = Cmax in C57BL6 mouse at 0.5 mg/kg, INH measured for 0.25 to 24 hrs; format: ADME, organism-based; design: time lower 0.25 hrs, dose 0.5 mg/kg, time upper 24 hrs, route inh; conditions: in vivo, inhaled_or_intranasal
# Summary of the method: (§2)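 Male C57BL6 mice, 6–8 weeks, 3 per group, single intranasal dose (0.5 mg/kg at 1.0 mg/mL; 1.25 mg/kg at 2.5 mg/mL) or oral dose (10 mg/kg at 1.0 mg/mL; 25 mg/kg at 2.5 mg/mL). Blood collected at 0.25, 1, 2, 4, 8 and 24 h. Cmax, Tmax and AUCt/dose were taken from plasma concentrations, given with SD.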
# [18] = AUCt/dose in C57BL6 mouse at 25 mg/kg, po; format: ADME, organism-based; conditions: in vivo; summary of the method: as §2
# [19] = Tmax in C57BL6 mouse at 0.5 mg/kg, INH; format: ADME, organism-based; conditions: in vivo, inhaled_or_intranasal; summary of the method: as §2
# [20] = Tmax in C57BL6 mouse at 1.25 mg/kg, INH; format: ADME, organism-based; conditions: in vivo, inhaled_or_intranasal; summary of the method: as §2
# [21] = Selectivity index, ratio of EC50 for antiviral activity against SARS-CoV-2 RG2674 infected in African green monkey Vero cells to EC50 for antiviral activity against SARS-CoV-2 UC-1074 infected in African green monkey Vero cells; format: toxicity
# [22] = AUCt/dose in C57BL6 mouse at 0.5 mg/kg, INH measured for 0.25 to 24 hrs; format: ADME, organism-based; conditions: in vivo, inhaled_or_intranasal, time 0.25-24 hrs; summary of the method: as §2
# [23] = AUCt/dose in C57BL6 mouse at 1.25 mg/kg, INH; format: ADME, organism-based; conditions: in vivo, inhaled_or_intranasal; summary of the method: as §2
# [24] = Cmax in C57BL6 mouse at 25 mg/kg, po; format: ADME, organism-based; design: dose 25 mg/kg, route po; conditions: in vivo; summary of the method: as §2
# [25] = Cmax in C57BL6 mouse at 1.25 mg/kg, INH; format: ADME, organism-based; design: dose 1.25 mg/kg, route inh; conditions: in vivo, inhaled_or_intranasal; summary of the method: as §2
# [26] = Tmax in C57BL6 mouse at 10 mg/kg, po; format: ADME, organism-based; conditions: in vivo; summary of the method: as §2
# [27] = Tmax in C57BL6 mouse at 25 mg/kg, po; format: ADME, organism-based; conditions: in vivo; summary of the method: as §2
# [28] = AUCt/dose in C57BL6 mouse at 10 mg/kg, po; format: ADME, organism-based; conditions: in vivo; summary of the method: as §2
# [29] = Selectivity index, ratio of EC50 for antiviral activity against SARS-CoV-2 RG2674 infected in African green monkey Vero cells to EC50 for antiviral activity against SARS-CoV-2 NVDBB-2220 infected in African green monkey Vero cells; format: toxicity
# [30] = Cmax in C57BL6 mouse at 10 mg/kg, po; format: ADME, organism-based; design: dose 10 mg/kg, route po; conditions: in vivo; summary of the method: as §2
# [31] = Stability of compound in PBS buffer at pH 7 at 25 to […] degreeC measured for 3 to 24 hrs by HPLC analysis; format: physicochemical; conditions: time 3-24 hrs
# Summary of the method: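 Peptide at 0.3 mg/mL was held in PBS pH 7.0 at 25 °C and 37 °C for 24 h. The peptide peak area was followed by RP-HPLC on C18 with detection at 220 nm, sampled at 3, 6, 8 and 24 h.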
molecule,measurement,setting,value
CC(=O)NCC(=O)N[C@@H](Cc1c[nH]cn1)C(=O)N[C@H](C=O)Cc1ccc(O)cc1 (Ac-Gly-His-Tyr-aldehyde),Kd,[1],> 213 µM
same,IC50,[2],> 425 µM
CC(C)(C)OC(=O)NCC(=O)N[C@@H](Cc1ccccc1)C(=O)N[C@H](C=O)Cc1c[nH]cn1 (Boc-Gly-Phe-His-aldehyde),EC50,[3],> 20 µM
same,MCC,[4],≥ 100 µM
same,EC50,[5],> 100 µM
same,Kd,[1],3.26 µM
same,IC50,[2],6.49 µM
same,CC50,[6],> 100 µM
same,EC50,[7],50.2 µM
same,-TdeltaS,[8],5.78 kcal/mol
same,deltaG,[9],-8.77 kcal/mol
same,EC50,[10],84.9 µM
same,Kd,[11],0.442 µM
same,deltaH,[12],-14.5 kcal/mol
same,EC50,[13],> 100 µM
same,EC50,[14],> 100 µM
same,EC50,[15],43.3 µM
same,MCC,[16],> 100 µM
CC(=O)NCC(=O)N[C@@H](Cc1ccc(O)cc1)C(=O)N[C@H](C=O)Cc1c[nH]cn1 (Ac-Gly-Tyr-His-aldehyde),Kd,[1],98.9 µM
same,IC50,[2],198 µM
CC(C)(C)O[C@H]1CN[C@H](C(=O)N[C@@H](Cc2c[nH]cn2)C(=O)N[C@H](C=O)Cc2c[nH]cn2)C1 (H-[Hyp](tBu)-His-His-aldehyde),Kd,[1],> 85 µM
same,IC50,[2],> 170 µM
CC(C)C[C@@H](C=O)NC(=O)[C@H](Cc1ccccc1)NC(=O)[C@@H]1Cc2ccccc2CN1 (H-[Tic]-Phe-Leu-aldehyde),Kd,[1],> 213 µM
same,IC50,[2],> 425 µM
CCCCCCCC(=O)NCC(=O)N[C@@H](Cc1ccccc1)C(=O)N[C@H](C=O)Cc1c[nH]cn1 (Octanoyl-Gly-Phe-His-aldehyde),Cmax,[17],177.97 ng/mL
same,EC50,[3],> 20 µM
same,MCC,[4],≥ 100 µM
same,EC50,[5],> 100 µM
same,AUCt/dose,[18],2 kg·ng·h/mL/mg
same,Kd,[1],1.19 µM
same,IC50,[2],2.37 µM
same,CC50,[6],> 100 µM
same,Tmax,[19],15 min
same,Tmax,[20],15 min
same,Ratio EC50,[21],8
same,AUCt/dose,[22],188.05 kg·ng·h/mL/mg
same,EC50,[7],5 µM
same,-TdeltaS,[8],7.6 kcal/mol
same,AUCt/dose,[23],150.62 kg·ng·h/mL/mg
same,Cmax,[24],33.7 ng/mL
same,Cmax,[25],325.95 ng/mL
same,deltaG,[9],-8.8 kcal/mol
same,EC50,[10],39.9 µM
same,Tmax,[26],45 min
same,Kd,[11],0.425 µM
same,Tmax,[27],30 min
same,AUCt/dose,[28],3.07 kg·ng·h/mL/mg
same,Ratio EC50,[29],8
same,deltaH,[12],-16.4 kcal/mol
same,Cmax,[30],22.72 ng/mg
same,EC50,[13],> 100 µM
same,EC50,[14],> 100 µM
same,EC50,[15],5.2 µM
same,MCC,[16],> 100 µM
Nc1nc2c(ncn2COCCO)c(=O)[nH]1 [ACYCLOVIR],MCC,[16],> 444 µM
O=C[C@H](Cc1c[nH]cn1)NC(=O)[C@H](Cc1c[nH]cn1)NC(=O)[C@@H]1Cc2ccccc2CN1 (H-[Tic]-His-His-aldehyde),Kd,[1],18.9 µM
same,IC50,[2],37.8 µM
O=c1[nH]c(=O)n([C@H]2C[C@H](O)[C@@H](CO)O2)cc1/C=C/Br [BRIVUDINE],EC50,[5],4.53 µM
same,EC50,[13],0.17 µM
same,MCC,[16],> 300 µM
Ac-GGVLVQPG-NH2,EC50,[7],17.6 µM
CC(=O)NCC(=O)N[C@@H](Cc1c[nH]cn1)C(=O)N[C@H](C=O)Cc1c[nH]cn1 (Ac-Gly-His-His-aldehyde),Kd,[1],> 107 µM
same,IC50,[2],> 213 µM
CC(=O)NCC(=O)N[C@@H](Cc1ccccc1)C(=O)N[C@H](C=O)Cc1c[nH]cn1 (Ac-Gly-Phe-His-aldehyde),Stability,[31],Stable
same,EC50,[3],> 20 µM
same,MCC,[4],≥ 100 µM
same,EC50,[5],> 100 µM
same,Kd,[1],1.26 µM
same,IC50,[2],2.51 µM
same,CC50,[6],> 100 µM
same,EC50,[7],66.1 µM
same,-TdeltaS,[8],4.16 kcal/mol
same,deltaG,[9],-8.53 kcal/mol
same,EC50,[10],> 100 µM
same,Kd,[11],0.64 µM
same,deltaH,[12],-12.7 kcal/mol
same,EC50,[13],> 100 µM
same,EC50,[14],> 100 µM
same,EC50,[15],40.3 µM
same,MCC,[16],> 100 µM
CCC(CC)COC(=O)[C@H](C)N[P@](=O)(OC[C@H]1O[C@@](C#N)(c2ccc3c(N)ncnn23)[C@H](O)[C@@H]1O)Oc1ccccc1,MCC,[4],80 µM
same,CC50,[6],70.6 µM
same,EC50,[7],0.89 µM
same,EC50,[10],1.3 µM
same,EC50,[15],0.2 µM
Nc1ccn(C[C@@H](CO)OCP(=O)(O)O)c(=O)n1 [CIDOFOVIR],EC50,[3],1.08 µM
same,EC50,[14],0.25 µM
